Measurements collected from several papers.
Compare with care: the assays were run in different laboratories.
Target: Serine/threonine-protein kinase MARK1 (MARK1, Homo sapiens, UniProt Q9P0L2)

CCS(=O)(=O)c1cc2cc(C[C@](O)(CC(C)(C)c3ccc(F)cc3C(N)=O)C(F)(F)F)[nH]c2cn1 has a remaining binding of 100% (cell-free assay; competition with immobilised ligand; 1 µM).
With N[C@@H]1CCN(c2nccc(-c3cnn4ncccc34)n2)C1 the remaining binding was 100% (binding; 1 µM).
The remaining binding of Cn1nc(C(=O)NCc2ccc(C(=O)O)cc2)cc1-c1ccc2[nH]ccc2c1 is reported as 100% (cell-free assay; competition with immobilised ligand; 0.1 µM).
FC(F)(F)Oc1cccc(-c2cnc3ccc(-c4ccncc4)nn23)c1 gave a remaining binding of 79% (cell-free assay; competition with immobilised ligand; 5 µM).
With F[C@@H]1CCN(c2nccc(-c3cnn4ncccc34)n2)C1 the remaining binding was 100% (binding; 1 µM).
With COc1ncc2cc3ccccc3nc2c1C#N the remaining binding was 65% (cell-free assay; competition with immobilised ligand; 5 µM).
With CC(C)(O)c1cncc(-c2nc3ccc(F)cc3n2C2CC2)c1 the remaining binding was 100% (cell-free assay; competition with immobilised ligand; 1 µM).
For COc1cnc(Nc2cccc(S(N)(=O)=O)c2)nc1N1CCN(c2ccccc2)C(=O)C1, the remaining binding was 95% (binding; competition with immobilised ligand; 1 µM).
For O=C(c1ccc(Nc2ncc(Cl)c(-c3ccc(Cl)s3)n2)cc1)N1CCC(N2CCCC2)CC1, the remaining binding was 24% (binding; competition with immobilised ligand; 1 µM).
The remaining binding of CC1CCCN1c1nccc(-c2cnn3ncccc23)n1 (stereo not shown) is reported as 100% (binding; 1 µM).
With O=C(NCCCN1CCOCC1)c1ccc(Nc2ncc(Cl)c(-c3ccc(Cl)s3)n2)cc1 the remaining binding was 25% (binding; competition with immobilised ligand; 1 µM).
O=c1nc(-c2ccccn2)sc2ccccc12 gave a remaining binding of 100% (binding; competition with immobilised ligand; 1 µM).
With COc1ccnn2ncc(-c3ccnc(N(C)C)n3)c12 the remaining binding was 97% (binding; 1 µM).
O=C(c1ccc(Nc2ncc(Cl)c(-c3cc4ccccc4s3)n2)cc1)N1CCC(N2CCCC2)CC1 gave a remaining binding of 27% (binding; competition with immobilised ligand; 1 µM).
C[C@@H]1CCN(c2nccc(-c3cnn4ncccc34)n2)C1 gave a remaining binding of 100% (binding; 1 µM).
The remaining binding of COCCOc1nc(-c2ccc(Cl)nc2)nc2c1CN(C(=O)c1ncn3ccccc13)CC2 is reported as 100% (cell-free assay; competition with immobilised ligand; 0.1 µM).
With O=C(Nc1c[nH]nc1C(=O)NC1CCNCC1)c1cc(F)cc(F)c1 the remaining binding was 100% (binding; competition with immobilised ligand; 1 µM).
CN(C)C(=O)Cn1cc(-c2nc([C@@](C)(c3ccc(-c4cnc(N)nc4)cc3)C3CC3)no2)cn1 has a remaining binding of 92% (cell-free assay; competition with immobilised ligand; 1 µM).
The remaining binding of CN(C)c1nccc(-c2cnc3ncccn23)n1 is reported as 80% (binding; 1 µM).
With COc1cnc(Nc2cccc(S(N)(=O)=O)c2)nc1N1CCN(c2ccccc2)CC1 the remaining binding was 100% (binding; competition with immobilised ligand; 1 µM).
For CN(C)c1ncc(F)c(-c2cnn3ncccc23)n1, the remaining binding was 100% (binding; 1 µM).
For CNC(=O)Nc1ccc2c(c1)CC[C@@]21OC(=O)N(CC(=O)N(Cc2ccc(F)cc2)[C@@H](C)C(F)(F)F)C1=O, the remaining binding was 89% (cell-free assay; competition with immobilised ligand; 1 µM).
